TRPC6 inh – mouse TRPC6 channel inhibition; HEK293-TRPC6, membrane potential dye, ACh-evoked depolarization; stronger effect = lower value; 1.1% of 310,000 active; Q61143; B-score at 10 µM;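 active means B-score under library mean minus 3 SD, initial fluorescence not abnormally high, positive integrated signal ratio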;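 further: B-score derived from integrated fluorescence ratio over the kinetic read; more negative B-score means stronger inhibition of depolarization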
Target sequence (Q61143 whole entry, looked up): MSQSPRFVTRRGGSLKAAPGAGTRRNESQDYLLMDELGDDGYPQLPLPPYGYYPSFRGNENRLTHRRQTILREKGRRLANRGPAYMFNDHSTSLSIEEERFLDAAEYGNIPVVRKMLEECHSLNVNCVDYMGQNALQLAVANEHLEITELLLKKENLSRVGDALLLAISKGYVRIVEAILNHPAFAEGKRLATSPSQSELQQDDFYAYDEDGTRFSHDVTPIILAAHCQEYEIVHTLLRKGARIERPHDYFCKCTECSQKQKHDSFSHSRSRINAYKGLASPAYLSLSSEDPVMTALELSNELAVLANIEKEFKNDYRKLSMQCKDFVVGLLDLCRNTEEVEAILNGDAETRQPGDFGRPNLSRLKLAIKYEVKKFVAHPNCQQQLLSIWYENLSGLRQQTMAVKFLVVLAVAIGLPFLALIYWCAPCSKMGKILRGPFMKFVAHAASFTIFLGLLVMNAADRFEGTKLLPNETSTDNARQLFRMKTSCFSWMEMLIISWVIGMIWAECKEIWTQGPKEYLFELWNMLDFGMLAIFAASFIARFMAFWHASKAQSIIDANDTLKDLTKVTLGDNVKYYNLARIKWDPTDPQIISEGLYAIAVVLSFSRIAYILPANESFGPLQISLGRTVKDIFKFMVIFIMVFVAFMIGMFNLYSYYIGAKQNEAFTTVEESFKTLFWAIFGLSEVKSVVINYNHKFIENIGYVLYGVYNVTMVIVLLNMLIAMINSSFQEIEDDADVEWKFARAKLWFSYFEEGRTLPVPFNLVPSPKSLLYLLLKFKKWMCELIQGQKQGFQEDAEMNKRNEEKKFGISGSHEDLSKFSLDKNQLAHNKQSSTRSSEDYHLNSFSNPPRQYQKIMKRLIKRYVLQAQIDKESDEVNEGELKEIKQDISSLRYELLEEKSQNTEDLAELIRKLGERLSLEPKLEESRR
TRPC4 PAM – TRPC4 (mouse) allosteric potentiation | Q9QUQ5 | HEK293 TRPC4beta/mu-opioid, DAMGO EC20, Fluo-4 Ca2+ flux; stronger effect = higher value | B-score at 10 µM | 0.42% of 310,000 active;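 active means B-score of calcium response area above 5 SD of library B-scores, with initial fluorescence ratio within 5 SD of library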;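 further: B-score of integrated fluorescence ratio over time as area under calcium response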
TRPC4 agonist – activators of mouse TRPC4 channel; HEK293 TRPC4beta/mu-opioid, Fluo4 calcium fluorescence; stronger effect = higher value; 0.49% of 310,000 active; B-score at 10 µM;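 active means B-score above 5 SD of library B-scores, and initial fluorescence ratio not above library mean plus 5 SD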;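 further: positive B-score marks a calcium rise read as TRPC4 activation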
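system = HEK293 cells stably co-expressing mouse TRPC4beta and mu-opioid receptor | schedule = Fluo4 dye loading 45 min at room temperature, 110 s recording | measure = B-scored integrated calcium fluorescence ratio | signal = Fluo4 calcium-sensitive dye fluorescence, kinetic, 1 Hz baseline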
TRPC6 activator – activators of mouse TRPC6 channel; HEK293-TRPC6 membrane potential dye fluorescence; stronger effect = higher value; B-score at 10 µM; 0.13% of 310,000 active; AID 2550;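 active means B-score of the integrated fluorescence ratio above library mean plus 3 SD, and starting fluorescence ratio within library mean plus 5 SD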;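 further: higher score means more depolarization so channel activation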
Kir21 inh – Kir2.1 (mouse) channel inhibition; P35561; HEK293-Kir2.1, FluxOR thallium flux fluorescence; stronger effect = lower value; B-score at 10 µM; 0.85% of 310,000 active;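 active means fluorescence ratio B-score at or below minus 3 SD of library scores, with starting-brightness B-score within 2 SD, cut at about -4.2 in these data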;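 further: channel flux triggered by added potassium and thallium sulfate stimulus; B-score of peak minus minimum fluorescence over baseline after thallium stimulus; more negative B-score means stronger Kir2.1 block with less thallium influx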
TRPC4 block – TRPC4 (mouse) channel inhibition; HEK293 TRPC4beta/mu-opioid, DAMGO-evoked Fluo4 calcium flux; stronger effect = lower value; B-score at 10 µM; AID 2247; 0.39% of 300,000 active;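 active means B-score over 3 SD under the library average, no early fluorescence shift, positive overall ratio signal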
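Assay system: Stable TRPC4beta/mu-opioid receptor HEK293 cells | Reagent: DAMGO in two steps, submaximal then maximal | Compound dosing: Single concentration per test compound | Signal: Fluo4 Ca2+ flux fluorescence | Evaluation: Per-well B score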
TRPC4 spec 2 – mouse TRPC4 off-target activity of TRPC6 inhibitors, second screen; inhibition, % at 10 µM; 42% of 920 active; AID 2776; shares compounds with TRPC6 inh; HEK293 TRPC4/MOR, membrane potential dye fluorescence; channel activated by saturating DAMGO dose;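 active means compounds whose fluorescence signal differed from control wells by over 3 SD, either direction, in both duplicate plates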
TRPC4 spec – selectivity of TRPC6 inhibitors: effect on mouse TRPC4; 61% of 920 active; activity change, negative = inhibition, % at 10 µM; shares compounds with TRPC6 inh; HEK293 TRPC4/mu-opioid, membrane potential fluorescence;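 active means rise or fall in signal beyond 3 SD of buffer-only wells in both replicate plates, either sign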;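 further: integrated kinetic ratio of fluorescence range over baseline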
HEK293 MPD ctr 2-1 – second counter-screen for TRPC6 inhibitors: parental HEK293 cells; signal change vs control, % at 10 µM; shares compounds with TRPC6 inh; AID 2779; 31% of 920 active; parental HEK293 membrane potential dye fluorescence; maximal acetylcholine challenge after compound addition;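 active means membrane potential signal moving either way by over 3 SD of the maximum-effect control, in both duplicate plates, meaning non-specific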
HEK293 MPD ctr-1 – parental HEK293 nonspecific activity of TRPC6 inhibitors | membrane potential signal change, % at 10 µM | parental HEK293 membrane potential dye fluorescence | shares compounds with TRPC6 inh | 60% of 920 active;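 active means membrane potential signal shifting up or down by more than 3 SD of buffer-only wells, on both duplicate plates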
HEK293 MPD ctr-2 – counter-screen for TRPC6 modulators: effect in parental HEK293 cells. AID 488924. 51% of 2,400 active. membrane potential signal change, % at 10 µM. membrane potential dye fluorescence. shares compounds with TRPC6 inh;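 active means membrane potential signal moves up or down beyond 5 SD from buffer-only wells, on both duplicate plates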
HEK293 MPD ctr 2-2 – second check of TRPC6 modulator effects in parental HEK293 cells. shares compounds with TRPC6 inh. membrane potential dye fluorescence; after compound, maximal acetylcholine stimulation. inhibition, % at 10 µM. 14% of 2,400 active. AID 488926;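 active means membrane potential signal drops by more than 5 SD from the mean control signal, in both duplicate plates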;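 further: plate controls were acetylcholine ECmax control wells for no effect and buffer only wells for full effect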
TRPC4/MOR mod – mouse TRPC4 off-target activity of TRPC6 modulators | HEK293 TRPC4/mu-opioid, membrane potential fluorescence | 69% of 2,400 active | percent change from control (negative = decrease, positive = increase), % at 10 µM | shares compounds with TRPC6 inh;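 active means membrane potential signal moved up or down beyond 5 SD of buffer control wells, in both duplicate plates, actives on both sides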;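 further: plate controls were assay buffer wells for no effect and DAMGO maximal-effect wells for full effect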
TRPC4/MOR inh 2 – second check of whether TRPC6 modulators also affect mouse TRPC4 | inhibition, % at 10 µM | 55% of 2,400 active | HEK293 TRPC4/mu-opioid, membrane potential dye fluorescence; stimulated with maximal-effect DAMGO | AID 488928 | shares compounds with TRPC6 inh;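 active means drop in membrane potential signal beyond 5 SD of the control wells in both duplicate plates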;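 further: TRPC4 counter screen for TRPC6 hits run under conditions tuned for TRPC6 not TRPC4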
TRPC6 inh conf – mouse TRPC6 inhibitor confirmation; shares compounds with TRPC6 inh; HEK293-TRPC6, membrane potential dye, ACh-evoked depolarization; inhibition, % at 10 µM; 43% of 3,300 active;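 active means fluorescence ratio falls more than 5 SD below the full-stimulation control mean, in both duplicate runs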;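 further: integrated fluorescence ratio of peak minus minimum over baseline after agonist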
TRPC6 act confirm – confirmation of mouse TRPC6 activators; shares compounds with TRPC6 inh; 11% of 2,800 active; HEK293-TRPC6 membrane potential dye fluorescence, FDSS; activation, % at 10 µM;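 active means ratio signal rise beyond 5 SD above unstimulated control wells' mean, seen in both duplicate runs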;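 further: plate controls were buffer EC0 wells for no effect and acetylcholine ECmax response for full effect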
* hit, by the source's call; i = inactive; . = not tested or not shown. Hits are enriched below; roughly 3% of the tested compounds scored in any of these assays.

SMILES | TRPC6 inh | TRPC4 PAM | TRPC4 agonist | TRPC6 activator | Kir21 inh | TRPC4 block | HEK293 MPD ctr-2 | HEK293 MPD ctr 2-2 | TRPC4/MOR mod | TRPC4/MOR inh 2 | TRPC6 inh conf | TRPC6 act confirm | others
Cc1ccc(NC2=C(N3CCOCC3)C(=O)c3ccccc3C2=O)cc1 | -5.5* | i | i | i | -0.87 | i | i | i | -31%* | 78%* | i | i
O=C(CNCC1CCCO1)Nc1ccc(N2CCCCCC2)cc1 (stereo not drawn) | -6.3* | i | i | i | -0.54 | i | i | i | -16%* | 33%* | i | i
COc1ccc2nc3cccc(OC)c3nc2c1 | i | i | i | i | -2 | i | . | . | . | . | . | .
CC(C)CNCC(=O)N1c2ccccc2Sc2ccccc21 | -5.7* | i | i | i | -2 | i | 124%* | i | 16%* | 56%* | i | .
COc1cc(Nc2c3c(nc4ccccc24)CCCC3)cc(OC)c1OC | -6.1* | i | i | i | 0.62 | i | -96%* | i | -20%* | 38%* | i | i
O=C(CCc1cccc(Cl)c1)N1CCCC(Nc2ccccc2)C1 (stereo not drawn) | -8.6* | i | i | i | -6.9* | i | . | . | . | . | 55%* | i | TRPC4 spec 2=i;TRPC4 spec=i;HEK293 MPD ctr 2-1=i;HEK293 MPD ctr-1=i
Cc1cccn2c(=O)c3cc(C(=O)NCCc4ccccc4)c(=N)n(CC4CCCO4)c3nc12 (stereo not drawn) | i | i | i | i | -0.78 | i | . | . | . | . | . | .
Cc1ccc(OCC(=O)NNC(=O)c2cccnc2)cc1C | -5.7* | i | i | i | -0.65 | i | i | i | i | i | i | i
CN(C)[C@@H]1CCC[C@@H]1OC(=O)C(c1ccccc1)c1ccccc1 | i | i | i | i | -0.3 | i | . | . | . | . | . | .
CCOc1ccc2nc(SCC)[nH]c2c1 | i | i | i | i | -0.04 | i | . | . | . | . | . | .
CCOC(=O)C(C(=O)Nc1ccccc1)C1CCCCC1 (stereo not drawn) | i | i | i | i | 0.43 | i | . | . | . | . | . | .
CCN1CCCC1CNC(=O)c1ccc(Sc2ccc(F)cc2)c([N+](=O)[O-])c1 (stereo not drawn) | -8.2* | i | i | i | -1.8 | i | i | i | i | 56%* | 52%* | i

High-throughput results: PubChem, Johns Hopkins Ion Channel Center
